EBI2 block = antagonists of human EBI2 receptor | inhibition, % at 5 µM | EBI2 beta-arrestin recruitment, luminescence, 7a,25-OHC stimulated | AID 651636 | 360,000 compounds, 0.81% hits; in the data active = inhibition above about 38%;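 note: enzyme fragment complementation signal reports receptor beta-arrestin coupling in cells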
APJ agonist = activates the human apelin receptor APJ | 330,000 compounds, 0.11% hits | activation, % at 20 µM | P35414 | CHO-K1 APJ PathHunter beta-arrestin, luminescence; 0% DMSO wells, 100% apelin;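 active = activation more than six SD over the plate average, tested at 20 µM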
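Test system: CHO-K1 APJ beta-arrestin complementation cell line | Compound: Single test compound dose, 20 µM final, 1% DMSO | Incubation: Compound 90 min 25 °C, reagent 1 h | Measured by: beta-gal luminescence | Read-out basis: APJ–arrestin association signal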
CCR6 antag = CCR6 (human) receptor antagonism; P51684; CHO-K1 CCR6 PathHunter beta-arrestin, luminescence, CCL20-stimulated; inhibition, % at 20 µM; 340,000 compounds, 0.49% hits;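 active = compounds whose inhibition of the agonist-driven luminescence signal at 20 µM reaches about 50%, limit read from the data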;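 note: cells stimulated with CCL20 at 14 nM final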
Beta2AR agonist = activates human beta-2 adrenergic receptor causing internalization; Am2.2-beta2AR cells, FAP receptor internalization, flow cytometry; 340,000 compounds, 0.43% hits; response, % (no concentration beside the values); AID 504454;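 active = response above a set limit, near 3 SD of response in nonfluorescent compounds, cut at about 42% in these data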
Target sequence (P07550 whole entry, looked up): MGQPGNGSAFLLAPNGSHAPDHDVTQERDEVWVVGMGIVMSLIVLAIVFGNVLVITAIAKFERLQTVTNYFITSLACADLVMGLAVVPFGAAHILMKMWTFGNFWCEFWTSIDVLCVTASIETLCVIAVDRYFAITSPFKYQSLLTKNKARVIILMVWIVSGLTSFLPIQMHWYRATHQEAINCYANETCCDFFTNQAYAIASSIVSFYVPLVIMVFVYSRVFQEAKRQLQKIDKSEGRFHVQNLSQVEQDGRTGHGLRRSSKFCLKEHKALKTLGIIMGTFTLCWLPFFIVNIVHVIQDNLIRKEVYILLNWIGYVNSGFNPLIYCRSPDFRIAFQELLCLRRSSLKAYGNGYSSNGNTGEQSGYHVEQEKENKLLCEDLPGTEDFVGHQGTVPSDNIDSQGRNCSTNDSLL
APJ antagonist = APJ receptor antagonism | 330,000 compounds, 0.32% hits | P35414 | AID 2521 | CHO-K1 APJ beta-arrestin complementation, luminescence | inhibition, % at 20 µM;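 active = inhibition above about 40% at 20 µM, limit read from the data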;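 note: cells challenged with 10 nM apelin-13 agonist together with compound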
CXCR6 inh = CXCR6 (human) receptor inhibition. CHO-K1 PathHunter CXCR6 beta-arrestin, luminescence. inhibition, % at 20 µM. 360,000 compounds, 0.36% hits. AID 602244; in the data active = inhibition above about 34%, passing the limit was not always enough;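 note: antagonist mode with CXCL16 agonist at 10 nM final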
EBI2 conf = confirmation of human EBI2 receptor antagonists | shares compounds with EBI2 block | EBI2 beta-arrestin luminescence, 7a,25-OHC antagonism | inhibition, % at 5 µM | 2,400 compounds, 29% hits | AID 651997;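 active = inhibition of at least 50%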
EBI2 ag = activates EBI2, counter-screen for EBI2 antagonists; shares compounds with EBI2 block; EBI2-expressing cells, agonist mode, luminescence, 60 min; 0% vehicle, 100% 7α,25-dihydroxycholesterol control; activation, % at 5 µM; 2,400 tested, under 10 active; AID 652000;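 active = activation of at least 50%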
bGal cs = counter-screen for EBI2 antagonists: E. coli beta-galactosidase inhibition | shares compounds with EBI2 block | purified beta-galactosidase, luminescent Galacton Star, 15 min | inhibition, % at 5 µM | 2,400 compounds, 1% hits | AID 652176;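 active = replicate-average signal at least 3 plate SD below neutral wells, shown as high inhibition, flagging enzyme-inhibiting false positives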;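 note: higher means stronger loss of beta-gal luminescence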
Of the large screens only hits and unclear results are named; the others gave an inactive call (follow-up assays come after a bar, where shown). Most compounds without a hit are left out; they make up all but 1.8% or so of the library.

COc1ccc(CCC(=O)N2CCN(S(=O)(=O)c3ccc4ccccc4c3)CC2)cc1	EBI2 block 64 | EBI2 conf inactive | EBI2 ag inactive | bGal cs inactive
COC(=O)[C@@]12C[C@@H](CC(=O)NCCCCc3ccccc3)C(=O)N(Cc3ccc4c(c3)OCO4)C1=CCC(C)(C)C2	EBI2 block 35 (no result: APJ agonist, CCR6 antag, Beta2AR agonist, APJ antagonist, CXCR6 inh) | EBI2 conf inactive | EBI2 ag inactive | bGal cs inactive
O=C(/C=C/c1cccc(Br)c1)NCC1CCCCC1	EBI2 block 43 | EBI2 conf inactive | EBI2 ag inactive | bGal cs inactive
S=C(NCc1cccnc1)Nc1ccc(Oc2ccc(Cl)cc2)cc1	EBI2 block 45.5 | EBI2 conf inactive | EBI2 ag inactive | bGal cs inactive
Cc1ccc(Nc2c(-c3ccccc3O)nc3cnccn23)cc1	EBI2 block 57 | EBI2 conf inactive | EBI2 ag inactive | bGal cs inactive
CCOC(=O)C1=CCN(S(=O)(=O)c2ccc(Br)cc2)C1c1ccc(C)cc1 (configuration not stated)	none (no result: APJ agonist, CCR6 antag, Beta2AR agonist, APJ antagonist)
COc1cc(C(C#N)N2N=C(c3ccccc3)CC2c2ccccc2)ccc1O (configuration not stated)	none
C[C@@H]1CN([C@@H](C)CO)S(=O)(=O)c2ccc(Br)cc2O[C@H]1CN(C)C(=O)Cc1cccnc1	none (no result: APJ agonist, CCR6 antag, Beta2AR agonist, APJ antagonist)
CCN1CCC(O)(/C=C/c2ccc(C(C)C)cc2)C(C(=O)/C=C/c2ccc(C(C)C)cc2)C1 (configuration not stated)	none (no result: APJ agonist, APJ antagonist)
CCN1C[C@@H]2[C@@H]3C(=O)N(Cc4ccccc4)C(=O)[C@@H]3[C@](C)(C1=O)N2C(=O)c1ccc(F)cc1	none (no result: APJ agonist, APJ antagonist)
O=C(CN(c1cccc(C(F)(F)F)c1)S(=O)(=O)c1ccc(Cl)c([N+](=O)[O-])c1)NCc1ccccc1	none
CSc1ccc(/C=C/C(=O)N2CCN(c3ccccn3)CC2)cc1	EBI2 block 93.1 | EBI2 conf 81.0 | EBI2 ag inactive | bGal cs inactive
Cc1cc2c(cc1C)-c1c(ssc1=Nc1ccc(S(N)(=O)=O)cc1)C(C)(C)N2	EBI2 block 53 | EBI2 conf 58 | EBI2 ag inactive | bGal cs inactive
COc1ccc(CNC(=O)N2CCN(S(=O)(=O)c3ccc(C)cc3C)CC2)cc1	EBI2 block 63 | EBI2 conf inactive | EBI2 ag inactive | bGal cs inactive
Cc1ccc(/C=N/NC(=O)CSc2nnc(-c3ccc(Cl)cc3)n2-c2ccccc2)o1	none
CCOC(=O)c1sc(=S)n(Cc2ccccc2)c1C	none
S=C(NCCc1ccccc1)N1CCN(C(c2ccccc2)c2ccccc2)CC1	EBI2 block 54 | EBI2 conf inactive | EBI2 ag inactive | bGal cs inactive
Cc1ccc(/C=N/Nc2ccc(Cl)nn2)cc1	none
COc1cccc(C(C(=O)NC2CCCC2)N2CCN(c3ncccc3C#N)CC2)c1OC (configuration not stated)	none (no result: APJ agonist, CCR6 antag, Beta2AR agonist, APJ antagonist, CXCR6 inh)
Cc1ccc(CNC(=O)c2ccc(S(=O)(=O)N3CCCCC3)cc2)cc1	EBI2 block 64 | EBI2 conf inactive | EBI2 ag inactive | bGal cs inactive
Cc1ccccc1C(=O)N[C@H](C(=O)OCC(=O)NC1CC1)C(C)C	none
Cc1cc(NC(=O)c2csc([C@@H]3O[C@H](CO)[C@H](O)[C@H](O)[C@H]3O)n2)n(C)n1	none (no result: APJ agonist, CCR6 antag, Beta2AR agonist, APJ antagonist)
